Bioassay records as filed in PubChem BioAssay.
bovine MsrA act – activates bovine MsrA enzyme; purified bovine MsrA, absorbance read-out; activation, % at 10.6 µM; 0.3% of 360,000 active; in the data active means activation above about 7.5%;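 further: 0% = vehicle and 100% = reference activator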
MsrA inhibitor – inhibitors of bovine MsrA; purified bovine MsrA, absorbance read-out; inhibition, % at 15.5 µM; 0.75% of 360,000 active; in the data active means inhibition above about 4.5%;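 further: 0% = vehicle wells with enzyme and 100% = reference inhibitor wells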
ARFGAP1 inh – rat ARFGAP1 inhibition; inhibition, % at 16.5 µM; AID 651572; Arfgap1-stimulated ARF1 GTP hydrolysis, GDP FP detection; 0.26% of 360,000 active; Q62848;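 active means inhibition above a per-plate limit, mean inhibition of low control wells plus 3 SD, cut at about 25% in these data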;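 further: 0% = DMSO wells with enzyme and 100% = wells lacking Arfgap1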
Target sequence (Q62848 1-136 limits assumed): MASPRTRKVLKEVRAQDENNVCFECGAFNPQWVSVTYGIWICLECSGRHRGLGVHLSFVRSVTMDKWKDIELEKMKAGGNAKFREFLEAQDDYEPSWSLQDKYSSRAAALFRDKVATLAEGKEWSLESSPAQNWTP
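System: truncated rat Arfgap1 GAP domain / Benchmarks: high control wells lacking Arfgap1, low control full reaction with DMSO / Times: compound-enzyme preincubation 20 min, reaction 120 min, detection 60 min, 25 °C / Repeats: one replicate per compound / Also added: human ARF1(Δ1-17)-GTP substrate / Measured by: Tracer-displacement fluorescence polarization with EDTA stop, 620/688 nm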
ASAP1 GAP inh – inhibitors of human ASAP1 ArfGAP activity; ASAP1-stimulated ARF1 GTP hydrolysis, GDP FP detection; inhibition, % at 16.5 µM; 0.19% of 360,000 active; AID 624377; in the data active means inhibition above about 25%;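 further: 0% = vehicle with enzyme and substrate and 100% = no enzyme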
Target sequence (Q9ULH1 325-724 limits assumed): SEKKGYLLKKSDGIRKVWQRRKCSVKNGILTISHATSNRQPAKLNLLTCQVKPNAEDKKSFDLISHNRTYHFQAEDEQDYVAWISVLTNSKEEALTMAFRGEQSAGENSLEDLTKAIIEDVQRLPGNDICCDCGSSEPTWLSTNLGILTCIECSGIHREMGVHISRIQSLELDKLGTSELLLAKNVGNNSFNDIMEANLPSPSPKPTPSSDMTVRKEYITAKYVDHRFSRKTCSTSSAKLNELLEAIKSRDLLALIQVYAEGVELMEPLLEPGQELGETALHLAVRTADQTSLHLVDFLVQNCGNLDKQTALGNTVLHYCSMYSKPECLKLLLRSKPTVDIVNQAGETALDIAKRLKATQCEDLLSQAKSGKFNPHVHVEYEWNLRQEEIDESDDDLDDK
MsrA act confirm – bovine methionine sulfoxide reductase A activation confirmed; shares compounds with bovine MsrA act; 12% of 1,000 active; AID 602270; purified bovine MsrA, absorbance read-out; activation, % at 10.6 µM; in the data active means activation above about 4%;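 further: enzyme coupled to thioredoxin and thioredoxin reductase with NADPH; 0% = vehicle wells and 100% = reference activator wells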
* marks the source's active call; other numbers are inactive results; · = no result shown. Rows were chosen to be rich in hits. Some 1.4% of all compounds tested hit in one or more screens of this group.

SMILES	bovine MsrA act	MsrA inhibitor	ARFGAP1 inh	ASAP1 GAP inh	MsrA act confirm
O=C(CN1CCCCC1)Nc1cccc(Br)c1	7.8*	0.1	5.9	1.9	-1.2
CC(C)[C@H](NC(=O)c1cc2cc(Cl)ccc2n1C)C(=O)N[C@@H](C(=O)O)c1ccccc1	-7.5	-0.4	0.2	0.6	·
CCOC(=O)c1sc2nc(CN3CCN(c4cccc(C(F)(F)F)c4)CC3)[nH]c(=O)c2c1C	-10.7	1.4	2.3	2.7	·
O=c1c2ccccc2sn1-c1ccc(F)cc1	12.3*	0.5	-7.7	2.6	8.3*
CC[C@@H](C)C(NC(=O)OC(C)(C)C)c1cn([C@@H](Cc2ccc(O)cc2)C(=O)N2CCN(C(=O)OC(C)(C)C)CC2)nn1 (some centres not stated)	3.4	-0.2	1.1	-12.9	·
COCC1CCN(C(=O)C2CCC(=O)N(C3CCCCCC3)C2)CC1 (configuration not stated)	-3.7	-0.6	4.9	2.2	·
CCOC(=O)Cn1cc(-c2ccccc2)nn1	8.3*	0.3	-0.4	7.4	-0.6
CC(C)(C)NC(=O)/C=C/c1ccc(C(F)(F)F)cc1	8.2*	0.1	4.5	-1.9	-1.4
CC(NC(=O)CCC(=O)c1ccccc1)c1ccc(F)cc1 (configuration not stated)	-3.5	-1.6	4.9	-0.3	·
Cn1nc(C(=O)OCC(=O)Nc2ccccc2[N+](=O)[O-])c2ccccc2c1=O	-2.5	-0.2	-8.3	-22.3	·
CC(=O)Nc1ccc(-c2ccnc3c2CC(C)(C(=O)NCc2ccc(N(C)C)cc2)O3)cc1 (configuration not stated)	-3.9	-0.3	7.6	0.7	·
CC1(C(=O)NS(=O)(=O)c2cccc(F)c2)CCN1C(=O)CCc1ccccc1 (configuration not stated)	-2.2	-1.8	-2.3	-0.3	·
CC(C)C1C(=O)N(Cc2cn(CC3CCCCC3)nn2)CCS(=O)(=O)N1Cc1ccc(-c2ccc(F)nc2)cc1 (configuration not stated)	8.9*	0.2	2.4	-1.2	-1.4
COc1ccc(C(=O)NC(=O)COC(=O)C2CC2C)cc1 (configuration not stated)	8.0*	-0.4	-11.2	-1.8	-3.2
O=C(Nc1ccc(F)cc1)N1CCN(c2nc3ccccc3s2)CC1	8.0*	-0.3	1.8	-0.2	0.7
CCOc1ccc2c(c1)C(C)=CC(C)(C)N2S(=O)(=O)c1ccc(NC(C)=O)cc1	8.2*	0.4	6.0	7.7	-1.1
Cc1ccc(C(C)C)cc1OCC(=O)Nc1nnc(C2CC2)s1	-2.6	0.5	-10.9	2.2	·
COCCN(CCOC)Cc1cc(=O)oc2cc3c(cc12)CCC3	0.9	0.5	0.7	-0.5	·
O=C(O/N=C/c1ccc(Br)cc1)c1ccc(F)cc1	-1.1	-0.4	4.5	2.2	·
CC1=NN(c2ccccc2)C(=O)C1N=Nc1ccccc1 (configuration not stated)	2.4	0.2	-2.6	2.5	·
CSc1nnc2c3c4c(sc3c(=O)n(-c3ccccc3)n12)CC(C)(C)OC4	24.3*	1.2	0.4	4.1	-3.2
CC(=O)NNC(=S)NC(=O)c1ccccc1	8.3*	1.8	1.6	-4.0	0.5
O=C1NC(Cc2ccccc2)c2nc3cc(Cl)ccc3c(=O)n2-c2ccccc21 (configuration not stated)	·	-0.7	-1.3	8.9	·
O=C(Cn1c(=O)oc2ccccc21)Nc1n[nH]c(=S)s1	7.9*	1.8	5.8	-15.7	5.5*
O=C(NCCO)c1cccc(Nc2nc(-c3ccccc3)c3cc(Cl)ccc3n2)c1	16.9*	0.2	-3.2	3.9	-1.2
SMILES	bovine MsrA act	MsrA inhibitor	ARFGAP1 inh	ASAP1 GAP inh	MsrA act confirm
COc1cc(-c2nc(=S)[nH][nH]2)cc(OC)c1OC	8.1*	-0.9	-9.6	0.2	4.8*
CCOc1ccc(-c2nnc(NC(=O)COc3ccccc3F)o2)cc1	-1.4	1.2	-6.7	-12.4	·
CN1CCN(c2ccc(-c3cc(NC=O)c4ncc(-c5ccc(F)c(Cl)c5)n4c3)cc2)CC1	0.7	1.7	7.7	1.2	·
CC1CCCN(C(=O)COC(=O)/C=C/c2ccc(C(F)(F)F)cc2)C1 (configuration not stated)	8.7*	-0.1	8.2	0.3	-0.9
CC(=O)c1c(C)[nH]c(C(=O)OCc2csc(CC(=O)Nc3ccccc3C)n2)c1C	-1.0	0.0	3.7	15.7	·
CCOC(=O)C1CCCN(CCC(=O)Nc2cc(C)ccc2C)C1 (configuration not stated)	3.9	-1.2	0.7	17.1	·
S=c1ncc2[nH]c(=S)[nH]c2[nH]1	7.9*	·	·	·	6.2*
Nc1ncnc2nc(SCc3ccccc3)[nH]c12	7.8*	0.4	-6.7	0.9	-0.1
CCn1ccc(C(=O)Nc2ccc3c(c2)CCC3)n1	-2.9	·	·	·	·
COc1cccc(CN(C)C(=O)c2ccc(Cl)c(S(=O)(=O)N3CCCCCC3)c2)c1OC	-6.1	-1.0	11.0	-2.9	·
Clc1ccc(Cn2nc(-c3ccccc3)nc2-c2ccccc2)cc1	8.7*	-0.1	9.9	-3.5	-0.4
CS(=O)(=O)N1CCN(C(=O)c2ccc(Cl)s2)CC1	15.8*	-1.1	-8.1	-0.2	-1.5
COC(=O)c1ccc(NC(=O)CSc2nnc(COc3ccc4c(c3)CCCC4)o2)cc1	-5.2	-0.5	-3.2	-4.8	·
COc1ccccc1/C=C/C=N/NC(=O)c1cc(-c2ccco2)[nH]n1	-5.2	2.2	12.9	16.2	·
CC1(C)Cc2c(C#N)c(N)n(-c3ccccc3)c(=S)c2CO1	0.0	2.1	-4.6	-3.3	·
NC(c1csc(Nc2ccc(C(F)(F)F)cn2)n1)C1CCCCC1 (configuration not stated)	2.8	-1.4	8.3	2.6	·
N#Cc1c(-c2ccccc2)nc(SCC(=O)N2c3ccccc3Sc3ccccc32)[nH]c1=O	-8.5	0.2	-19.8	2.7	·
Cc1ccc(NC(=O)c2ccc3nc(N4CCOCC4)sc3c2)c(Cl)c1	-0.4	-1.0	6.0	7.3	·
CCC1(c2ccc(F)cc2)NC(=O)N(CC(=O)Nc2cccnc2Cl)C1=O (configuration not stated)	-0.7	-1.6	-6.6	-16.7	·
CCN(CC)c1ccc(-c2sc(Nc3ccccc3)n[n+]2-c2ccc(F)cc2)cc1	17.4*	2.6	-4.9	-22.3	4.0*
COc1ccc(N(CC(=O)NCc2cccnc2)S(=O)(=O)c2ccccc2)c(OC)c1	12.7*	0.1	15.5	5.6	-1.2
Cc1noc(C)c1NC(=O)N(C)C[C@H]1Oc2ccc(NC(=O)Nc3ccc(C(F)(F)F)cc3)cc2C(=O)N([C@H](C)CO)C[C@@H]1C	19.3*	-0.6	3.5	3.5	0.0
O=C(NCCN1CCCCC1)c1ccc2c(c1)OCCO2	10.2*	-0.8	12.4	11.8	-1.6
Cc1ccc(-n2sc3cc(F)ccc3c2=O)c(C)c1	13.9*	-0.6	-0.2	-2.6	2.9
COCCN(CCOC)Cc1cc(=O)oc2cc(C)ccc12	12.2*	0.9	-0.5	9.5	-1.3
SMILES	bovine MsrA act	MsrA inhibitor	ARFGAP1 inh	ASAP1 GAP inh	MsrA act confirm
CC1CCCCN1C(=O)CSc1nnc(-c2ccco2)n1C (configuration not stated)	25.6*	0.7	-13.3	3.9	-0.9
CCc1nc2c(OCC(=O)N3CCOCC3)cccn2c1N(C=O)Cc1ccccc1	-1.5	0.1	2.4	-6.2	·
CCOC(=O)C1=C(CSc2nc3c(cc2C#N)CN(C)CC3)OC(N)=C(C#N)C1c1ccc(Cl)cc1 (configuration not stated)	9.6*	0.3	0.1	0.5	-2.2
CCOC(=O)c1ccc(NC(=O)c2cc(F)c(F)cc2Cl)cc1	8.7*	1.4	-0.9	-7.7	0.6
O=c1c2ccc(F)cc2sn1-c1ccccc1	12.9*	0.6	5.0	-2.2	8.0*
Cc1ccc(C)c(NS(=O)(=O)c2cc(C(=O)N3CCc4ccccc4C3)ccc2Cl)c1	8.2*	-0.2	-1.4	7.5	-1.9
